The values that follow come from ChEMBL document CHEMBL4425103, “Diving into the Water: Inducible Binding Conformations for BRD4, TAF1(2), BRD9, and CECR2 Bromodomains” (J Med Chem, 2016).

Molecules are shown by their SMILES.

Assay [1] concerns the target Chromatin remodeling regulator CECR2 (Homo sapiens, UniProt Q9BXF3). Briefly: Inhibition of recombinant His-tagged CECR2 (unknown origin) using biotinylated ligand incubated for 10 mins by TR-FRET assay.
For another assay, the target named is T1, Peregrin (Homo sapiens, UniProt P55201).
T1 sequence (P55201 whole entry): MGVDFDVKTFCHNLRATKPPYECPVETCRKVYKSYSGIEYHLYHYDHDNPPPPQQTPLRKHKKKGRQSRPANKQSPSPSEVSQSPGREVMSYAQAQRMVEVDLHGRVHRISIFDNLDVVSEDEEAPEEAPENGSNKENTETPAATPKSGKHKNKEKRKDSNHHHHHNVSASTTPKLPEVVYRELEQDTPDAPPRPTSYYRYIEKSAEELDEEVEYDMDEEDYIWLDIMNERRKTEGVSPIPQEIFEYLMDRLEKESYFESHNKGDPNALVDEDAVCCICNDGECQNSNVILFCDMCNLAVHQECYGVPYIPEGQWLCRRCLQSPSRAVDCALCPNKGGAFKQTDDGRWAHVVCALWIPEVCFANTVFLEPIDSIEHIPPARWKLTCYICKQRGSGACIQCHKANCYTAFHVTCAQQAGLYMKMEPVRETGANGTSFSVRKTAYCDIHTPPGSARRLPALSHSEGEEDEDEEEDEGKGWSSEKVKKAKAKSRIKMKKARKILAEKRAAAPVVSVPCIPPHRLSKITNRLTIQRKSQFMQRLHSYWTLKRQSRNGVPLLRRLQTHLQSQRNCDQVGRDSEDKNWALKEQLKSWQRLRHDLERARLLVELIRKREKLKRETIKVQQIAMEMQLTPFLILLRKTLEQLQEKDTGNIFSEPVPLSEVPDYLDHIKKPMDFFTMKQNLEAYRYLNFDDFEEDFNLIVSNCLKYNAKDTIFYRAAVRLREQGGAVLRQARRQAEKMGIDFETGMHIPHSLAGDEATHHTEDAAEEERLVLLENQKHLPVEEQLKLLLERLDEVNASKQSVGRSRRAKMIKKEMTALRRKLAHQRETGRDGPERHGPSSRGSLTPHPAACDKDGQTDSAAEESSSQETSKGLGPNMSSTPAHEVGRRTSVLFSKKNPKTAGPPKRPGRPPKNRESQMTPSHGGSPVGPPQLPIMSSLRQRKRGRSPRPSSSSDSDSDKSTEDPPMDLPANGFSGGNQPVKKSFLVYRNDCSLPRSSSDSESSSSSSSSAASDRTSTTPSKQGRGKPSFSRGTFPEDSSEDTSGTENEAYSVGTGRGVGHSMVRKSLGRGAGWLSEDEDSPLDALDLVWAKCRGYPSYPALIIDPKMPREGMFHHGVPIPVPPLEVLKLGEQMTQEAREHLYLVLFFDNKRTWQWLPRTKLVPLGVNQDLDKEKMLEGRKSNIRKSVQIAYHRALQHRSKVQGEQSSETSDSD
As to the kind of experiment: Displacement of biotinylated JQ1 analog from recombinant His-tagged BRPF1 (unknown origin) incubated for 10 mins by TR-FRET assay. The procedure, abridged:
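Bromodomain, then biotinylated ligand, each added with 10 min incubation. Anti-His europium (0.2 nM) plus streptavidin-APC followed for 40 min. 10-point titrations in duplicate, at least 2 independent runs.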

Assay [2] concerns the target T2, Bromodomain-containing protein 4 (Homo sapiens, UniProt O60885). Briefly: Inhibition of recombinant His-tagged BRD4 bromodomain2 (unknown origin) using biotinylated ligand incubated for 10 mins by TR-FRET assay. For orientation: TR-FRET usually uses a lanthanide donor and a delayed reading to cut background.
The target in assay [3] is T3, Transcription initiation factor TFIID subunit 1 (Homo sapiens, UniProt P21675). Briefly: Inhibition of recombinant His-tagged TAF1 isoform-2 (unknown origin) using biotinylated ligand incubated for 10 mins by TR-FRET assay.
In assay [4] the target is T3, Transcription initiation factor TFIID subunit 1. As to the kind of experiment: Inhibition of recombinant His-tagged TAF1 isoform-1 (unknown origin) using biotinylated ligand incubated for 10 mins by TR-FRET assay.
The target in another assay is CREB-binding protein (Homo sapiens, UniProt Q92793). As to the kind of experiment: Displacement of biotinylated JQ1 analog from recombinant His-tagged CBP (unknown origin) incubated for 10 mins by TR-FRET assay.
In assay [5] the target is T2, Bromodomain-containing protein 4. Briefly: Inhibition of recombinant His-tagged BRD4 bromodomain1 (unknown origin) using biotinylated ligand incubated for 10 mins by TR-FRET assay.
Assay [6] concerns the target T4, Bromodomain-containing protein 9 (Homo sapiens, UniProt Q9H8M2).
T4 sequence (Q9H8M2 whole entry): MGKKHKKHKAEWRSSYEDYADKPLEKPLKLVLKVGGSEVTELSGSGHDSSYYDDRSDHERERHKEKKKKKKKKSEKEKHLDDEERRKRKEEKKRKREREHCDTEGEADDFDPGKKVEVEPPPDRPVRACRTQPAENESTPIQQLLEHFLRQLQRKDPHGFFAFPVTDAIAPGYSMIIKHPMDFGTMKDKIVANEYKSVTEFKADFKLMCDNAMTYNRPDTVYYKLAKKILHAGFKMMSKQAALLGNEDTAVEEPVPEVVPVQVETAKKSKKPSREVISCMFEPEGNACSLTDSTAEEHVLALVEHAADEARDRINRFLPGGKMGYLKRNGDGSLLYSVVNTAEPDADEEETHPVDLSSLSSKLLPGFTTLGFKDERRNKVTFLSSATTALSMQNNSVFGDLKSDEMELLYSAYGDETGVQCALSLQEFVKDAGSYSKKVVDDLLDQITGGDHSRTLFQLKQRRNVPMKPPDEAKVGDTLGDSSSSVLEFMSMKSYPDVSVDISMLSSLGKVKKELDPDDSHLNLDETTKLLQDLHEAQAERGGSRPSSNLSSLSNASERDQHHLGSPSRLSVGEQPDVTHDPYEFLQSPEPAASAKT
As to the kind of experiment: Displacement of biotinylated JQ1 analog from recombinant His-tagged BRD9 (unknown origin) incubated for 10 mins by TR-FRET assay.

T3 sequence (P21675 whole entry, canonical isoform): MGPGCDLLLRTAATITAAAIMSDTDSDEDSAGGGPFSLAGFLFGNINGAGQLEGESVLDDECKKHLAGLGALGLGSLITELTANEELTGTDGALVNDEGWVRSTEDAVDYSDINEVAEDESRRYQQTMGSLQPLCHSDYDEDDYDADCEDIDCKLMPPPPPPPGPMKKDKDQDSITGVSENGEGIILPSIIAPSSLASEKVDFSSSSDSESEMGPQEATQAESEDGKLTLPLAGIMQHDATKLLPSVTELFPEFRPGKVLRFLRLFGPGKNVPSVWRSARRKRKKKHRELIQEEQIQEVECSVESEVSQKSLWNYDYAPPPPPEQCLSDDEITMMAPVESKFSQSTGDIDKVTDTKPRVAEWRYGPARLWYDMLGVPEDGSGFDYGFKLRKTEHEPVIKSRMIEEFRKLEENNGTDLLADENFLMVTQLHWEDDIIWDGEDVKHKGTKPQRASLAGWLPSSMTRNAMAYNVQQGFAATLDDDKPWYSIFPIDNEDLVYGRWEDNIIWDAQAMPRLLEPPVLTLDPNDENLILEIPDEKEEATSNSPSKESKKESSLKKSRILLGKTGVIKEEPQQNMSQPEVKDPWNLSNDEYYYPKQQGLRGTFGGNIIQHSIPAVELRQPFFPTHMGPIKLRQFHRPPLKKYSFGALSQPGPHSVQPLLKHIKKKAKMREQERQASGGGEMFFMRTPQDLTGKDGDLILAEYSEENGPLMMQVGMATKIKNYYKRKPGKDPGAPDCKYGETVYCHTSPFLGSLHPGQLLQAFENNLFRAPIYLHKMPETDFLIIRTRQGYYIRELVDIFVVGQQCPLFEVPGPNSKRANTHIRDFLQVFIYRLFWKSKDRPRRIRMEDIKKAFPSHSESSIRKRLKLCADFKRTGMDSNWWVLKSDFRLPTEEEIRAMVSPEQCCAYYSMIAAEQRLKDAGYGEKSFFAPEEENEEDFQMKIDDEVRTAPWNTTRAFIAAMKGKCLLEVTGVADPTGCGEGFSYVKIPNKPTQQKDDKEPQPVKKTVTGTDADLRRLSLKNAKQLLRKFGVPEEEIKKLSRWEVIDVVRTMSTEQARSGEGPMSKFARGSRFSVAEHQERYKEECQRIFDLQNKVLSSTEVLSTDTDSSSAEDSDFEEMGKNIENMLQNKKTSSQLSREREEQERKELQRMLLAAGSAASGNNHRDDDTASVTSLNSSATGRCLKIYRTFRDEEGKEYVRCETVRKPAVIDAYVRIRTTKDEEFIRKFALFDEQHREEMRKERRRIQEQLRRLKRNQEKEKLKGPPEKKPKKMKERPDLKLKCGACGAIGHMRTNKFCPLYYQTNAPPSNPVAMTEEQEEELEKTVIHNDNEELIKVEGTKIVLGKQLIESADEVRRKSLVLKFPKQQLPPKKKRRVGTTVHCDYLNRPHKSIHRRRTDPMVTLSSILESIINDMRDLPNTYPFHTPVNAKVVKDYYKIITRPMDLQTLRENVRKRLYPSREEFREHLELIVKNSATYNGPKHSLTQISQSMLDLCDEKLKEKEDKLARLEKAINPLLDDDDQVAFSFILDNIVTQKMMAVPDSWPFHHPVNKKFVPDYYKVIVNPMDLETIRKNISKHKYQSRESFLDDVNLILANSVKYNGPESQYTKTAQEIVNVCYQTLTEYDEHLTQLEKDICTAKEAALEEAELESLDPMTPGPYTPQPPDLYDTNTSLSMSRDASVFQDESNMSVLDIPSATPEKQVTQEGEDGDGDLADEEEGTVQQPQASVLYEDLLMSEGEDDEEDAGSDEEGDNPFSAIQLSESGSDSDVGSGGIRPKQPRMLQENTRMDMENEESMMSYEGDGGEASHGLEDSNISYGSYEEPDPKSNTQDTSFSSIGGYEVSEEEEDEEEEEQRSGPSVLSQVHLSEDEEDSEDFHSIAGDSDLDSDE
CREB-binding protein, sequence (Q92793 whole entry): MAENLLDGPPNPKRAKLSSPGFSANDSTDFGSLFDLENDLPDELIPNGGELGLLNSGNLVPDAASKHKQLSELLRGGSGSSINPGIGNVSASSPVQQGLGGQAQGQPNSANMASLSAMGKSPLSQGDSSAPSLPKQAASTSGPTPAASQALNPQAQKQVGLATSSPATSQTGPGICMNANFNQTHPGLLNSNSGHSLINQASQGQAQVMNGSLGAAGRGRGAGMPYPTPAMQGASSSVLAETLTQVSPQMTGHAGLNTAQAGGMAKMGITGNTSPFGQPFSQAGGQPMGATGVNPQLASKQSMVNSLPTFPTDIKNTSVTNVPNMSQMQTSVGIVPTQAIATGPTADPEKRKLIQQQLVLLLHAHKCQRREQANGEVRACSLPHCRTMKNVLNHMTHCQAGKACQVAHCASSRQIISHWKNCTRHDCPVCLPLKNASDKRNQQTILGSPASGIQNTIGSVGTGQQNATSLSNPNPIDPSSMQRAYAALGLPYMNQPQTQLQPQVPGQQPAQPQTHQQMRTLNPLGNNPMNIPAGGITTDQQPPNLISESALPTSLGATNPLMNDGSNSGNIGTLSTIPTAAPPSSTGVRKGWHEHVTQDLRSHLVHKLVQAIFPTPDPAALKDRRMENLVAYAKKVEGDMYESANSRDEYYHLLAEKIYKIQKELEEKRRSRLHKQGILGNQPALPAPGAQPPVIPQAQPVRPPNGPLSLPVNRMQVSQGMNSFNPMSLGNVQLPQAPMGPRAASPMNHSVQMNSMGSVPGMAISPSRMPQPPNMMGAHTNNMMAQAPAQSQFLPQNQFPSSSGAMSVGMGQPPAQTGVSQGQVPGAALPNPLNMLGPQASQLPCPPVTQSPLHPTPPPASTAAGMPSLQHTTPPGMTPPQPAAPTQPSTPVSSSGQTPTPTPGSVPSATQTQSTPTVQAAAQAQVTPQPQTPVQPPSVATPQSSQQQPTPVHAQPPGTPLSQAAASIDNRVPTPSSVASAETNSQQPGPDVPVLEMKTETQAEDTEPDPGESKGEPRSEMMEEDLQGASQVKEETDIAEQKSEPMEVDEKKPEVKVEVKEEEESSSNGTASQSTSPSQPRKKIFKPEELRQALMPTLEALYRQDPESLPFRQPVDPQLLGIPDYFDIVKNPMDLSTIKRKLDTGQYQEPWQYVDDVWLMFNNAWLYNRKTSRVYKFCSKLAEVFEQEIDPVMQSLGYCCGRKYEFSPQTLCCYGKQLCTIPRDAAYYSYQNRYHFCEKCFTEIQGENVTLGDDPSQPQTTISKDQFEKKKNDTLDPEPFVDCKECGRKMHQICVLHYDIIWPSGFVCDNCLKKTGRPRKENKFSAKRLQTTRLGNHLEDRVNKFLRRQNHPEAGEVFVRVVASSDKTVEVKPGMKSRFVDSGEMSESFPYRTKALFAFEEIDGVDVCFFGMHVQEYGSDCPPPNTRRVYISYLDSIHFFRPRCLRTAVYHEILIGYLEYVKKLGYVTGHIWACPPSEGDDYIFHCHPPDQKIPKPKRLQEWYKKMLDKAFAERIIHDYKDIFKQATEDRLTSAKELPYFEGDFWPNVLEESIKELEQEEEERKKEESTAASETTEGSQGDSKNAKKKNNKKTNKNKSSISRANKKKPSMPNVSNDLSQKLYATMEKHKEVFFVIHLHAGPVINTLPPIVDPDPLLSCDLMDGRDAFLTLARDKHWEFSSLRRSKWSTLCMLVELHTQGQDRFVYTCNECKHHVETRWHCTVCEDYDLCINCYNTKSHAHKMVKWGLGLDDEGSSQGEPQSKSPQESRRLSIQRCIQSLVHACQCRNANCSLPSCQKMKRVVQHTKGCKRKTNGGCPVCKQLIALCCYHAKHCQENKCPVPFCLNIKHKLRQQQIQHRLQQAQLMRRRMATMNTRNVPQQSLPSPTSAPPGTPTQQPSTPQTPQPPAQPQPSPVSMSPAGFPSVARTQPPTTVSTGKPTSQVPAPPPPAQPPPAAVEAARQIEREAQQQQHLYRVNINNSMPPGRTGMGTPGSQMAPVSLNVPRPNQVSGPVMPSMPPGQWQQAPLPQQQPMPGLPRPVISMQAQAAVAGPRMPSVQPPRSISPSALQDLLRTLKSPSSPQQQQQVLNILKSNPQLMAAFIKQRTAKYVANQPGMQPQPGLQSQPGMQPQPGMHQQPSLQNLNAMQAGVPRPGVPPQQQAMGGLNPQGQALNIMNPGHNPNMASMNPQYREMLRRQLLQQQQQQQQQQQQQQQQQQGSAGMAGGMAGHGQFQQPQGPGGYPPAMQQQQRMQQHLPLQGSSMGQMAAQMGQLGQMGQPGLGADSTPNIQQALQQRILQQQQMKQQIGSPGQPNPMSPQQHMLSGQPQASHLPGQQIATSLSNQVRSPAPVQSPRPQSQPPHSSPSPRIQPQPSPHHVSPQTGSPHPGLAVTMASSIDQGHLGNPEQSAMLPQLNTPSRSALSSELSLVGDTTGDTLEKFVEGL

The IC50 is the point on the concentration scale where inhibition reaches its midpoint. Regarding `Cn1ccc2cc[nH]c2c1=O`, the IC50 in assay [1] worked out at 42.8 µM; at Peregrin, 53.8 µM; in assay [2], 7.5 µM; in assay [3], 23.7 µM; in assay [4], 38.9 µM; at CREB-binding protein, 11.8 µM. The IC50 in assay [5] is 18.4 µM; in assay [6], 13.7 µM.
`C=CCCn1cc(-c2cccc(C(=O)N(C)C)c2)c2cc[nH]c2c1=O`: the IC50 on Peregrin was above 20 µM.
The same measure, in the same setting: under `C/C=C/Cn1cc(-c2cccc(C(=O)N(C)C)c2)c2cc[nH]c2c1=O` stands above 20 µM.
